Experimental data as given in article PMC4876925 (Nano research, 2016).
Each block holds one molecule with its values, some of them ahead of it. Residues, ends and D or L forms follow the SMILES beside them.

Experiments:
[1] = biological target: recombinant human His-tagged CD13 (Homo sapiens, UniProt P15144); experiment: CD13 enzymatic activity assay; type: biochemical
αvβ3 = αvβ3 (Homo sapiens, UniProt P05106+P06756); experiment: Integrin competitive binding assay with CisoDGRC-peroxidase
[2] = cited from earlier work
WEHI-164 fibrosarcoma = experiment: Anti-tumor activity in the WEHI-164 fibrosarcoma model; type: in vivo, BALB/c female mice; conditions: dose-escalation, i.v.
In short: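 Female BALB/c mice, 6–7 weeks old, received 1.5 × 10^6 WEHI-164 cells s.c. in the left flank. On day 5, mice got single i.v. doses of TNF-loaded gold nanoparticles (1–4 or 9–16 bioactive TNF molecules/nanoparticle) in 0.9% NaCl with 100 µg/mL HSA. Tumors were measured with calipers and volumes from day 5 to day 9 were normalized to day 5. Data are mean ± SE from 1–7 independent experiments, 6 mice each.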

- CD13 inhibition efficiency relative to NGR-2C(Y) ([1]; enzyme inhibition, 30 min at 37 °C): 5–6 fold
- Binding efficiency to CD13 relative to CNGRC (NGR-2C) and c(CNGRGG) (N3) ([1]; recombinant soluble CD13, enzyme binding and inhibition experiments): 6–10 fold
- EC50 (αvβ3): 10 µM
Molecule: N=C(N)NCCC[C@@H]1NC(=O)CNC(=O)[C@H](CC(N)=O)NC(=O)CNC(=O)[C@H](CS)NC(=O)CNC1=O [N1, c(CGNGRG)] (cyclo(CGNGRG))

Molecule: CNGRC (disulfide) [NGR-2C]
- Half-life of asparagine (deamidation) [2]: 3 to 4 h

Molecule: CNGRCG-TNF (disulfide) [NGR-TNF]
- Shape of dose-response curve (tumor growth day 5 to day 9) (WEHI-164 fibrosarcoma): U-shaped dose-response curve
